# Screening data deposited in PubChem by Sanford-Burnham Center for Chemical Genomics.
# SUMO1-SIM PPI – modulators of SUMO1 protein-protein interactions, primary screen, biochemical, uHTS; Small ubiquitin-related modifier 1 (Homo sapiens), P63165; SUMO1 binding to a labelled peptide, TR-FRET, 1 h; inhibition, % at 20 µM; hit rate 0.33% among 360,000; AID 602429, 2012; in the data active = inhibition above about 37%
# Target sequence (P63165 whole entry, looked up): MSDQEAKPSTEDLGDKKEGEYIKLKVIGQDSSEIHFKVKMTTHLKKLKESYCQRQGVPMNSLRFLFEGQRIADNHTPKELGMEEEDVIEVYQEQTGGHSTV
# LMPTP block – LMPTP phosphatase inhibitors, primary screen, biochemical, fluorescence intensity, uHTS; Low molecular weight phosphotyrosine protein phosphatase (Homo sapiens), P24666; recombinant LMPTP-A, OMFP fluorogenic substrate; inhibition, % at 20 µM; hit rate 0.22% among 360,000; AID 651560, 2012;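 active = compounds that cut the enzyme signal by at least half of the control window in the single-dose screen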;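 also: plate controls were DMSO wells with enzyme plus substrate for no effect and substrate without enzyme for full effect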
# Target sequence (P24666 whole entry, looked up): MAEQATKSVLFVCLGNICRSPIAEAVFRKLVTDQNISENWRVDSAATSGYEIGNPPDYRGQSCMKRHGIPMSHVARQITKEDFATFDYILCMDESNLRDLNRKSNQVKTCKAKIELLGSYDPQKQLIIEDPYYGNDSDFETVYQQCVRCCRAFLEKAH
#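 Test system: LMPTP-A phosphatase enzyme; input: 0.625 nM LMPTP-A final; reagent: OMFP substrate, 400 µM final; compound dosing: 20 µM single dose, 3% DMSO; incubation: 50 min dark incubation at room temperature; measured by: endpoint fluorescence intensity from OMFP dephosphorylation; measure: % inhibition relative to no-enzyme and uninhibited control wells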
# STEP inh – STEP phosphatase inhibitors, primary screen, biochemical, fluorescence intensity, uHTS; inhibition, % at 20 µM; AID 588621, 2011; recombinant STEP, OMFP fluorogenic substrate; hit rate 0.25% among 360,000; Tyrosine-protein phosphatase non-receptor type 5 (Homo sapiens), P54829;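 active = inhibition at 20 µM, scaled per plate between control wells, above about 37%, limit read from the data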;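 also: 0% = DMSO with enzyme and substrate and 100% = substrate only without enzyme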
#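 System: STEP (striatal-enriched tyrosine phosphatase) enzyme, cell-free; medium: Bis-Tris pH 6.0 buffer with DTT, detergent; dosing: 20 µM, 1% DMSO; times: reaction 20 min, ambient temperature; detection: fluorescence, 480/540 nm; read-out basis: normalized % inhibition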
# DNMT1 inh – human DNMT1 methyltransferase inhibitors, primary screen, biochemical, molecular beacon, fluorescence, HinP1I cleavage, uHTS | DNA (cytosine-5)-methyltransferase 1 (Homo sapiens), P26358 | inhibition (reported as % activation of signal), % at 10 µM | hit rate 0.83% among 360,000 | AID 588458, 2011; in the data active = inhibition above about 50%
# Scp1 inh – Scp-1 phosphatase inhibitors, primary screen, biochemical, colorimetric, uHTS; Carboxy-terminal domain RNA polymerase II polypeptide A small phosphatase 1 (Homo …; Recombinant Scp1, phosphopeptide, malachite green phosphate absorbance; inhibition, % at 20 µM; hit rate 0.88% among 340,000; AID 493091, 2011;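 active = inhibition above about 50% at 20 µM, limit read from the data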;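 also: plate controls were DMSO wells with enzyme for no effect and wells lacking enzyme for full effect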
# Target sequence (Q9GZU7 76-261 limits assumed): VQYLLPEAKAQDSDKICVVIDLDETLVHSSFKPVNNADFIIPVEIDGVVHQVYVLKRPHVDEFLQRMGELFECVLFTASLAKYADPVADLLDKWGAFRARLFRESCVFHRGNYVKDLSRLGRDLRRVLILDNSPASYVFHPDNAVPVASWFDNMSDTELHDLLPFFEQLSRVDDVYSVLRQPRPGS
#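 System: SCP-1 catalytic domain; Reagent: Phospho 17-mer peptide substrate; Doses: one concentration, 20 µM, with 1.0% DMSO; Incubation: 45 min room-temperature reaction, 5 min colour, 30 min stabiliser; Signal: Phosphate-binding colour reagent, absorbance read at 630 nm.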
# * hit, by the source's call; . = not tested or not shown. Hits are enriched below; roughly 1.7% of the tested compounds scored in any of these assays.
SMILES,SUMO1-SIM PPI,LMPTP block,STEP inh,DNMT1 inh,Scp1 inh
CC(=O)Nc1cc(-c2cccc(F)c2)cn2c(-c3ccccc3)cnc12,-3,1,2,-9,.
CN(C)c1ccc(C=c2c3ccccc3n3c2c2c([n+]3C)CCCC2)cc1,-87,53*,5,25,7
CC[n+]1cc(-c2ccccc2)nc(N2CCOCC2)n1,-25,-1,-2,6,99*
Cc1ccc(Cl)cc1N1CCN(C(=O)c2cc3c(=O)n(C)c4ccccc4c3n2C)CC1,48*,7,2,-6,-8
Cc1nc(N)nc(N)c1-c1ccc([N+](=O)[O-])cc1,-21,67*,3,5,2
O=C(O)c1ccc(N/N=C/c2ccc(OC(=O)c3cccc(Cl)c3)cc2)cc1,61*,10,1,7,40
COc1ccc(/C=N/Nc2cc(C)nc3ccccc23)cc1,-54,62*,4,27,3
Oc1ccc(CCNc2c3ccccc3nc3ccccc23)cc1O,-14,47*,2,79*,-10
Cc1onc(-c2ccccc2)c1C(=O)N1CCC(C)(C(=O)NS(=O)(=O)C2CC2)C1 (stereo not drawn),-1,1,3,6,.
COC1=C(Br)C(=O)c2ncccc2C1=O,49*,12,9,91*,2
O=C(CSc1nncs1)Nc1ccc2[nH]c(=O)[nH]c2c1,66*,1,-3,1,-6
CC(C)(C)c1ccc(-n2ncc3c2CCCC3NC(=O)c2cnccn2)cc1 (stereo not drawn),4,0,1,-9,1
O=C(Nc1nc2c(F)cc(F)cc2s1)C1CC1,-1,0,-2,3,2
O=C(NC1CCCC1)c1ccc2nc(-c3ccco3)c(-c3ccco3)nc2c1,36,56*,11,113*,79*
CNC(=S)N/N=C/c1ccc(-c2ccc(C(=O)O)cc2)o1,2,2,4,13,52*
O=C(O)/C(=C\c1cccc(C(F)(F)F)c1)c1ccc(S(=O)(=O)N2CCCC2)s1,-4,-1,-2,11,11
COC(=O)C1=C(C)N(Cc2ccccc2)C(=NCCc2cccnc2)N[C@H]1c1ccc(Br)cc1,-10,3,-1,13,57*
C#CCNC(=O)C[C@@H]1C[C@@]2(C(=O)OCC)CCCC=C2N(Cc2ccc(Cl)cc2Cl)C1=O,11,-1,.,.,.
CCCCN(C(=O)COc1ccc(C)cc1OC)c1c(N)n(CCC)c(=O)[nH]c1=O,6,0,0,1,-8
O=C(O)CN1C(=O)/C(=C\c2ccc(OC(=O)c3ccco3)cc2)SC1=S,-26,2,15,0,6
O=C1NC(=O)C(c2ccccc2)(c2ccc(O)cc2)N1 (stereo not drawn),-2,-1,2,3,-4
O=C(O)CCCNC(=O)/C=C/c1ccco1,-1,4,4,88*,72*
C=C(C)C(=O)Oc1ccc(N=Nc2ccc(C)cc2)ccc1=O,48*,10,11,95*,85*
Cc1cc(C)n2nc3nc(N4CCCCC4)nc(-c4ccco4)c3c2n1,11,32,4,54*,43
COc1ccc(NS(=O)(=O)c2ccc3c(c2)[C@H]2C=CC[C@H]2[C@@H](c2ccc(C(=O)O)cc2)N3)cc1,53*,4,3,87*,14
SMILES,SUMO1-SIM PPI,LMPTP block,STEP inh,DNMT1 inh,Scp1 inh
O=C(C=Cc1ccco1)c1ccco1,1,2,7,11,13
O=C(O)c1cc2c(ncc3c(=O)n(-c4ccccc4)[nH]c32)s1,6,1,-1,-5,.
COc1cc2c(cc1OC)CN(C1CC(=O)N(c3c(C)cccc3C)C1=O)CC2 (stereo not drawn),1,0,-1,-13,-2
Cc1c(Cl)cccc1NS(=O)(=O)c1ccc2c(c1)C1C=CCC1C(c1ccc(C(=O)O)cc1)N2 (stereo not drawn),50*,26,2,87*,26
CC(C)(C)c1ccc(/C=C2\Oc3cc(O)ccc3C2=O)cc1,-22,4,2,-2,-2
c1cn2c(-c3ccoc3)cncc2n1,-3,-1,-3,32,.
COc1cc(Cl)c(C)cc1NC(=O)Cc1cccs1,-4,1,0,3,-12
CC(=O)Nc1ccc(S(=O)(=O)N(C)CC(=O)OCC(=O)N2CCCCCC2)cc1,0,-1,-2,-1,-8
CCCCc1ccc(/C(C)=N/NC(=O)C2CCCC2)cc1,2,1,-2,7,-2
O=C(CN1C(=O)/C(=C2\SC(=S)N(CCS(=O)(=O)O)C2=O)c2ccccc21)Nc1cccc(Br)c1,17,83*,98*,14,101*
Cc1ccccc1C(=O)N1CCC(C(=O)N(CC(C)C)c2c(N)n(CC(C)C)c(=O)[nH]c2=O)CC1,1,-1,-2,2,5
Cc1ccc(-c2nc3cccnc3o2)cc1NC(=O)COc1ccc(C(C)(C)C)cc1,1,6,6,-7,8
O=C(O)c1ccc(N=Nc2c(O)[nH]c3cc(Cl)ccc23)cc1,-8,5,9,2,56*
Cc1nc(S/C(=C\c2ccc(-c3ccc(C(=O)O)c(Cl)c3)o2)C(=O)O)n[nH]1,57*,10,26,91*,83*
O=C1NN(c2ccccc2)C(=O)/C1=C\c1ccc(-c2cc([N+](=O)[O-])ccc2O)o1,-1,84*,46*,23,87*
Cc1ccc(-c2cc(C(=O)N3CCOCC3)c3ccccc3n2)o1,-7,0,-3,1,-7
CCOc1cccc(C=NNc2ccc(S(=O)(=O)Nc3ccccc3C(=O)O)cc2[N+](=O)[O-])c1O,-1,1,3,-8,-7
CCOc1cc(/C=C/c2cccc[n+]2C)ccc1OCC(=O)Nc1ccc(C)cc1,-25,0,-4,0,4
O=c1[nH]nc(CNc2ccc(O)cc2)c2ccccc12,55*,13,-1,6,6
CN(C)c1ccc(Sc2ccc3nc(N)nc(N)c3c2)cc1,-31,51*,2,-20,.
Cc1ccc(NS(=O)(=O)c2ccc(C(=O)Nc3nncs3)cc2)cc1,5,-2,0,-1,-10
N#Cc1c(NC(=O)Cn2c(=O)oc3ccccc32)oc(-c2ccccc2)c1-c1ccccc1,41*,5,-3,-10,-12
C=C1CCC2[C@](C)(CO)[C@H](O)CC[C@@]2(C)[C@@H]1C/C=C1\C(=O)OC[C@H]1O (stereo partly drawn),5,0,-2,5,-1
Cc1nnc(NC(=O)C2CC(=O)N(c3ccc4c(c3)OCCO4)C2)s1 (stereo not drawn),-4,0,-2,6,1
Nc1nc(SCC(=O)N2N=C3/C(=C/c4ccco4)CCCC3C2c2ccco2)n[nH]1 (stereo not drawn),-1,1,0,17,0
